PG9 binder – PG9 antibody binding by small molecule. TR-FRET gp120-PG9 antibody binding. 360,000 tested, 0.43% active. AID 624416. inhibition, % at 6.7 µM; in the data active = inhibition above about 8.5%
rCAG RNA binder – molecules binding r(CAG) RNA repeats; inhibition, % at 3 µM; 370,000 tested, 1.3% active; r(CAG) RNA repeat, TO-PRO-1 dye displacement fluorescence;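 active = inhibition above the plate cutoff, the mean of all test compounds on that plate plus 3 SD, cut at about 35% in these data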;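 also: 0% = DMSO alone and 100% = 100 µM mitoxantrone as full dye displacement; higher means more dye released from RNA so lower well fluorescence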
NR2E3 ag-1 – agonists of human NR2E3 nuclear receptor; Q9Y5X4; CHO-S Gal4-NCOR/VP16-NR2E3 two-hybrid, luciferase; inhibition of corepressor binding, % at 3.98 µM; 360,000 tested, 0.35% active;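 active = inhibition above the mean of all tested compounds plus 3 SD, cut at about 70% in these data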;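 also: 0% = DMSO with NR2E3 transfected cells and 100% = cells lacking NR2E3 construct; higher means lower luciferase signal from less NR2E3 corepressor binding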
NR2E3 ag-2 – NR2E3 (human) agonism; inhibition of corepressor binding, % at 4.78 µM; GST-NR2E3/biotin-RetCOR TR-FRET, 1536-well; 320,000 tested, 0.12% active;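 active = percent inhibition above the cutoff of mean plus 3 SD of all tested compounds, set per screening campaign, cut at about 20% in these data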;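 also: 0% = DMSO wells and 100% = biotin wells as full block of FRET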
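Assay system: NR2E3–RetCOR corepressor complex. Quantity: 1.35 nM GST-NR2E3. Buffer or medium: pH 7.5 Tris-based buffer. Reagent: biotinylated RetCOR corepressor at 7 nM final. Schedule: 5 h at 4 °C. Detection: TR-FRET, emission read at 617 and 671 nm. Replicates: one well per compound, singlicate testing.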
Rev-erbA mod – modulates human Rev-erb alpha binding to DNA; Rev-erbα–FITC-DNA binding, fluorescence polarization, 90 min; activity, % at 10 µM; 370,000 tested, 0.79% active;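 active = activity above about 14%, limit read from the data; passing the limit was not always enough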;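 also: 0% = DMSO wells with 35 nM protein and 100% = DMSO wells with 750 nM protein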
Target sequence (P20393 whole entry, looked up): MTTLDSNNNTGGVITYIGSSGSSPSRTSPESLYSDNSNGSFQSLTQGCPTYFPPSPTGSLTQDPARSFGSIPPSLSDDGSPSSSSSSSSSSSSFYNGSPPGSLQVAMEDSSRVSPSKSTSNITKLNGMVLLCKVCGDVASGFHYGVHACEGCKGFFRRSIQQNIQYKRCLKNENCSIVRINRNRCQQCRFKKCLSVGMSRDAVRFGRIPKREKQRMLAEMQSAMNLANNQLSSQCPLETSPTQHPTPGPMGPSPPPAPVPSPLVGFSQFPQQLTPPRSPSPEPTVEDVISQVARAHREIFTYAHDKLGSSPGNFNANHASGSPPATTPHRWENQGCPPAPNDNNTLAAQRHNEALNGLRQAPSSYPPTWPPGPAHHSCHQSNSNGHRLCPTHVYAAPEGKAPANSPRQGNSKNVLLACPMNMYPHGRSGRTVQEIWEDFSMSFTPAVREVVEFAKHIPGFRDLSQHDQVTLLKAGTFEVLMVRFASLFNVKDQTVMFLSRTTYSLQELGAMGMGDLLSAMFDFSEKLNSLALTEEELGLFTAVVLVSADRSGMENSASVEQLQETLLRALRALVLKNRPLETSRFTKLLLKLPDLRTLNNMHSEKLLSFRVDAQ
rCAG binder conf – r(CAG) RNA repeat binding, confirmation; AID 652065; TO-PRO-1 dye displacement fluorescence; shares compounds with rCAG RNA binder; inhibition, % at 3 µM; 4,300 tested, 70% active;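 active = inhibition above a per-plate cutoff, the mean inhibition of sample wells plus 3 SD, cut at about 35% in these data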;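 also: loss of TO-PRO-1 fluorescence as compound displaces dye from 1x1 AA loop RNA; 0% = DMSO only wells and 100% = 100 µM mitoxantrone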
dCAG dye counter – DNA CAG dye complex inhibition counter-screen. d(CAG) DNA oligo TO-PRO-1 dye displacement, fluorescence. inhibition, % at 3 µM. shares compounds with rCAG RNA binder. 4,300 tested, 94% active. AID 652068;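 active = inhibition above its plate's cutoff, the mean test-well inhibition plus 3 SD, cut at about 4.8% in these data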;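 also: 0% = DNA dye mix with DMSO and 100% = 100 µM mitoxantrone; hits displace the dye from DNA and so lower well fluorescence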
dCAG dye DR – DNA CAG dye complex inhibition, dose response counter-screen; DNA CAG/GTC duplex TO-PRO-1 dye displacement fluorescence; 250 tested, 20% active; IC50, µM; shares compounds with rCAG RNA binder; in the data active = IC50 below about 10 µM
Numbers without * were called inactive; i = inactive; x = no result given. Shown are actives, neighbours in structure and some others; about 2.6% of the full set was active somewhere.

SMILES	PG9 binder	rCAG RNA binder	NR2E3 ag-1	NR2E3 ag-2	Rev-erbA mod	rCAG binder conf	dCAG dye counter	others
COc1ccc(C(O)c2nc(-c3cccc(F)c3)cs2)cc1 (stereo not given)	-1	0	-6	x	6	x	x
O=C1c2ccccc2C(c2nnnn2Cc2ccccc2)N1CCc1ccc(O)cc1 (stereo not given)	0	4	-18	x	7	x	x
Cc1csc(NC(=O)COCC(=O)O)c1-c1nc2ccccc2s1	2	55*	-5	3	-4	43*	9.7*
COC(=O)C1=C(C)N(CC(C)C)C(=S)NC1c1cccc(F)c1 (stereo not given)	-1	0	x	x	6	x	x
Cc1ccc(CSc2nc3c(c(SCC(=O)O)n2)CCCC3)cc1	0	36*	5	-1	-5	23	5.7*
O=C(O)c1ccc(NC(=O)c2cn(-c3ccccc3)nc2-c2ccc(Br)cc2)cc1	0	82*	-2	4	1	68*	28*
O=C(Nc1ccc2c(c1)OCO2)OC1CC2CC1[C@H]1CCCCN1[C@H]2Cc1ccccc1 (stereo not given in full)	x	1	x	x	1	x	x
Cc1nnc(N2C(=O)C(O)=C(C(=O)c3ccco3)C2c2cccc([N+](=O)[O-])c2)s1 (stereo not given)	-1	4	6	3	6	x	x
COc1cc(/C=C2\SC(=S)N(NS(=O)(=O)c3ccccc3)C2=O)cc(OC)c1OC	0	65*	-15	-4	1	65*	27*
CCc1ccc(-n2c(=S)sc3c(=O)n(-c4ccccc4)c(SCC(=O)O)nc32)cc1	-2	41*	-16	-2	7	32	6.9*
Cc1[nH]n(-c2ccccc2)c(=O)c1C(c1cccc([N+](=O)[O-])c1)c1c(C)[nH]n(-c2ccccc2)c1=O	-1	68*	-11	-1	9	50*	20*
NC1=NC(=O)/C(=C\c2ccc(-c3ccc(Cl)cc3)o2)S1	-2	48*	-33	1	3	22	8.6*
COc1ccc(CN(C)S(=O)(=O)c2nnc(NC(=O)c3cccc(OC)c3)s2)cc1	1	67*	19	4	-4	58*	23*
O=C(O)CC/C(=C\c1cccc(NC(=O)c2ccccc2Cl)c1)c1nc2ccccc2s1	0	61*	-14	-4	0	73*	27*	dCAG dye DR=i
Cc1c(OCC(=O)NC(Cc2ccc(Cl)cc2)C(=O)O)ccc2c(-c3ccccc3)cc(=O)oc12 (stereo not given)	0	13	-16	3	-1	x	x
Cc1ccccc1S(=O)(=O)Nc1nc2ccccc2nc1N1CCc2ccccc2C1	0	35*	-47	3	0	45*	15*
O=C(N/N=C/c1cc(Cl)c(O)c(Cl)c1)c1cc2c(ccc3ccccc32)o1	0	86*	-24	7	-6	78*	40*
CCc1cc(=O)oc2cc(C)cc(OCC(=O)NC(Cc3c[nH]c4ccc(O)cc34)C(=O)O)c12 (stereo not given)	-3	6	-2	-2	-9	x	x
COc1cccc(C(=O)/C=C/Nc2ccc(S(=O)(=O)Nc3cc(OC)nc(OC)n3)cc2)c1	0	45*	-26	3	-2	54*	19*
Cc1cc(C)nc(NS(=O)(=O)c2ccc(N/C=C\C(=O)c3ccc(Cl)cc3)cc2)n1	1	23	-50	0	6	x	x
CCOc1ccc(NC(=O)COC(=O)CNC(=O)c2ccc(-c3ccccc3)cc2)cc1	-2	2	-14	4	-4	x	x
COc1ccccc1/C=C/C1=NC(=C\C=C/c2ccccc2)/C(=O)O1	-2	46*	-20	-2	-7	33	14*
O=C(Nc1cccc(C(F)(F)F)c1)c1cccc(NS(=O)(=O)c2ccc(O)c(C(=O)O)c2)c1	-2	79*	-55	-1	6	62*	24*
CCn1c(C)nc2cc(C(=O)NNC(=S)Nc3ccccc3Cl)ccc21	-3	24	-125	0	1	x	x
CCOC(=O)c1sc(-n2[nH]c(C)cc2=O)nc1C	1	78*	7	0	-4	47*	13*
SMILES	PG9 binder	rCAG RNA binder	NR2E3 ag-1	NR2E3 ag-2	Rev-erbA mod	rCAG binder conf	dCAG dye counter	others
Cc1ccc(NS(=O)(=O)c2ccc(C)c(C(=O)Nc3ccc(S(=O)(=O)Nc4onc(C)c4C)cc3)c2)cc1	-1	64*	-2	x	5	70*	35*
O=C(CSc1ccsc1[N+](=O)[O-])Nc1cccc(F)c1	0	35*	-3	x	-9	19	12*
Cc1cc(-c2ccc(C)c(S(=O)(=O)NCCCN3CCN(c4ccccc4)CC3)c2)on1	-1	2	46	-2	-4	x	x
COc1cc(OC)c2c(O)c3c(=O)cc(C)oc3c(-c3c(OC)cc4cc5c(c(O)c4c3O)C(=O)CC(C)(O)O5)c2c1 (stereo not given)	x	44*	x	x	9	41*	22*
O=S(=O)(c1ccccc1)N(CC1CO1)c1cc(Cl)ccc1Cl (stereo not given)	-1	-2	8	2	2	x	x
C#CCN1CC(COc2ccccc2)Oc2cccc(Oc3ccc(SC)c(C)c3)c2S1(=O)=O (stereo not given)	-2	8	x	x	-1	x	x
COc1ccc(C(C)(C)C)cc1N1C(=O)[C@@H]2CSCCS(=O)(=O)N2C1=O	0	8	x	x	5	x	x
CCCCc1nn2c(N)c(/C=C3\C=Nc4ccccc43)c(=O)nc2s1	-2	7	-1	-1	-3	x	x
COC12CC(=O)C(C(C)=O)=C(O)C1(C)c1c(O)c(C)c(O)c(C(C)=O)c1O2 (stereo not given)	-1	55*	18	x	2	67*	30*
Cc1cccc(N2C(=O)C(O)=C(C(=O)c3cccs3)C2c2ccc(C(C)C)cc2)n1 (stereo not given)	8	48*	-16	-1	-4	39*	11*
CCc1nnc(NS(=O)(=O)c2ccc(N/C=C\C(=O)c3cccc(OC)c3)cc2)s1	-4	49*	-72	-1	-3	63*	28*
Cc1csc2c(N3CCN(C(=O)Nc4ccccc4)CC3)ncnc12	1	-5	10	0	2	x	x
